# High-throughput results: PubChem BioAssay, several laboratories
# Only some compounds are listed: those with a hit (about 3.6% of all), similar ones and a draw of the others.
# ZTA DNA inh = blocks Epstein-Barr virus ZTA, an EBNA-1 counter-screen. P03206. ZTA-DNA binding, fluorescence polarization. inhibition, % at 11 µM. 320,000 compounds, 0.15% hits. AID 2234; in the data active = inhibition above about 33%
# Target sequence (P03206 whole entry, looked up): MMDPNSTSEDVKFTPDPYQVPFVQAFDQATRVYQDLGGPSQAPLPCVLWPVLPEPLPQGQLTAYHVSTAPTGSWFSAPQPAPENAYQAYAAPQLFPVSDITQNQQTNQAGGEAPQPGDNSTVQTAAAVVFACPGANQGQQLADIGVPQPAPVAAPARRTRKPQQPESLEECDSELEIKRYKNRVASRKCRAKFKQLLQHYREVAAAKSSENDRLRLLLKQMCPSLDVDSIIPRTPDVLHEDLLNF
# FID counter = compounds displacing fluorescent DNA intercalator, primary screen, artefact control for HCV NS3 helicase inhibitor project, biochemical, FID fluorescence; DNA fluorescent intercalator displacement; inhibition, % at 7.9 µM; 290,000 compounds, 0.17% hits; in the data active = inhibition above about 37%;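 also: 0% = vehicle and 100% = reference compound; higher means more ethidium bromide displaced from hairpin DNA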
# EBNA-1 inh = EBNA-1 DNA-binding inhibitors, primary screen, biochemical, fluorescence polarization. inhibition, % at 14.8 µM. 300,000 compounds, 0.34% hits; in the data active = inhibition above about 28%
# GRIN3A LBD mod = binders of NR3A ligand-binding domain, primary screen, biophysical, differential scanning fluorimetry, uHTS. NR3A LBD differential scanning fluorimetry, Tm shift; 0% = protein alone, 100% = glycine-bound protein. Tm shift relative to glycine control, % at 25 µM. 340,000 compounds, 2.5% hits. AID 1259313, 2017;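 active = melting temperature shift of at least 10% of the positive control shift, at one fixed dose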
# FGF22 binding-1 = binders of human FGF22 protein, primary screen, FGF22 synaptogenesis inhibitor project, biophysical, thermal shift, single point. activity (Tm shift, normalised), % at 9.99 µM. Fibroblast growth factor 22 (Homo sapiens), Q9HCT0. 340,000 compounds, 1.5% hits. recombinant FGF22 thermal shift, SYPRO orange fluorescence; percent of sucrose octasulfate shift, DMSO zero;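 active = mean Tm shift, scaled 0 neutral to 100 positive control, at about 1.3% or above, every replicate too, limit read from the data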
# Target sequence (Q9HCT0 whole entry, looked up): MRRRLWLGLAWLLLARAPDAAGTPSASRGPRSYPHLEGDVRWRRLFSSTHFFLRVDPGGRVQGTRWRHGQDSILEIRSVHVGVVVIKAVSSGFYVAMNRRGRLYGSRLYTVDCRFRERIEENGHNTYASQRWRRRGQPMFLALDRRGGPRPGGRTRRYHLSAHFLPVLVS
# NS3 helicase inh = inhibitors of HCV NS3 helicase, primary screen, biochemical, Cy5 molecular beacon fluorescence; AID 1800, 2009; 290,000 compounds, 0.56% hits; NS3 helicase DNA unwinding; inhibition, % at 10.9 µM;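 active = inhibition above the mean of all tested compounds plus 3 SD, set per campaign, cut at about 35% in these data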;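 also: 0% = DMSO wells and 100% = thioflavine S control wells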
#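 Assay system – hepatitis C virus NS3 helicase domain fragment enzyme · Buffer or medium – MOPS pH 6.5, MgCl2, DTT, Tween20, BSA · Reagent – Cy5/quencher beacon DNA duplex and ATP to start · Compound – single 10.9 µM dose · Timing – 1 h at 25 °C · Technique – Cy5 beacon fluorescence read at start and 1 h · Measure – % inhibition of unwinding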
# FGF22 binding-2 = binders of human FGF22 protein, dose response, FGF22 synaptogenesis inhibitor project, biophysical, thermal shift, cherry-pick retest; recombinant FGF22 thermal shift, SYPRO orange fluorescence; AID 720646, 2013; 1,000 compounds, 2% hits; shares compounds with FGF22 binding-1; thermal shift activity, °C (ΔTm) at 38 µM;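 active = fitted rise in melting shift crosses a set limit at or below the top valid dose tested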
# FGF22 TSA = binders of human FGF22 protein, dose response, FGF22 synaptogenesis inhibitor project, biophysical, thermal shift, dry powder. shares compounds with FGF22 binding-1. Thermal shift assay, SYPRO orange, melting temperature shift. Tm shift (activity), % at 38 µM. 50 tested, under 10 active;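 active = compounds whose fitted dose curve of melting temperature shift rises past a set threshold within the tested doses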
# TSA no protein = compound-only thermal shift signal without protein, dose response, artefact control for FGF22 binder project, biochemical, cherry-picked samples, RT-PCR instrument; shares compounds with FGF22 binding-1; compound-only SYPRO orange thermal shift counter-screen, no protein; AC50, µM (series often up to 38 µM); 1,000 compounds, 2% hits; AID 743019, 2013;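 active = rising signal whose fitted curve reaches the 0.54 level within the top valid dose, showing a melting point, actives reach about 13 µM in these data; inactive = the rest, including activity in the opposite direction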; also: value is where the raw curve crosses a fixed level and not half-maximal
# An asterisk follows results filed as active; i = inactive; / = no result shown; [ ] = another dose, or the depositor's remark.
SMILES,ZTA DNA inh,FID counter,EBNA-1 inh,GRIN3A LBD mod,FGF22 binding-1,NS3 helicase inh,FGF22 binding-2,TSA no protein,others
C=CCOc1ccc2c(c1)C(=NO)c1cc(OCC=C)ccc1-2,-3.3,-3.9,-1.1,-8.6,13.7*,17.6,-0.102,i,
CC(=O)c1ccc(NC(=O)c2noc(C(C)C)c2[N+](=O)[O-])cc1,-1.3,3.0,6.4,0.6,1.7*,-1.7,0.127,i,
COCCN1C(=O)C(CC(=O)Nc2ccc(C(=O)O)cc2)SC1=Nc1ccccc1 (configuration not stated),5.9,-24.8,-6.8,3.1,/,3.0,/,/,
C[C@H](CO)N1C[C@H](C)[C@H](CN(C)C(=O)Nc2ccc(C(F)(F)F)cc2)Oc2cc(-c3ccncc3)ccc2S1(=O)=O,/,/,/,/,1.4*,/,-0.199[42 µM],i,
CCCNC(=O)[C@@H]1[C@@H](CO)[C@@H]2Cn3c(ccc(/C=C/c4ccccc4)c3=O)[C@H]1N2C(=O)c1ccncc1,/,/,/,/,-0.2,/,/,/,
CNC[C@H]1Oc2ccc(NC(=O)Cc3cn(C)c4ccccc34)cc2C(=O)N([C@H](C)CO)C[C@H]1C,/,/,/,/,3.7*,/,/,i,
COc1ccc(C(=O)N=c2sc3ccccc3n2C)cc1OC,-30.6,-9.4,-18.5,0.4,1.6*,-2.5,0.202,i,
CC(=O)Nc1ccc(SC[C@H](Cc2ccccc2)N2CCN(CC(C)C)CCC2=O)cc1,2.7,/,-6.3,0.3,-0.3,/,/,/,
Cc1noc(C)c1NC(=O)Nc1cccc2c1O[C@H](CN(C)Cc1ccc(C(=O)O)cc1)[C@H](C)CN([C@@H](C)CO)C2=O,/,/,/,/,0.2,/,/,/,
CCOc1ccccc1CN1CCNC(=O)C1CC(=O)N(C)Cc1nonc1C (configuration not stated),/,-16.6,/,-1.6,-0.2,1.3,/,/,
CC(C)C(=O)N=C1SC2CS(=O)(=O)CC2N1Cc1ccc(Cl)cc1 (configuration not stated),-6.9,-5.3,4.8,-0.1,0.1,-6.3,/,/,
O=C(Cc1cccnc1)N[C@@H]1CC[C@@H](CCn2cc(-c3ccccc3F)nn2)O[C@@H]1CO,/,/,/,/,1.3*,/,-0.118,i,
COc1ccccc1NC(=O)Nc1cccc(NC(C)=O)c1,8.5,-6.7,11.1,0.6,3.1*,3.6,0.016,i,
Cn1c(O)c(/C=C2\C=NN=C2c2ccccc2)sc1=S,0.8,-0.8,-6.0,4.3,0.1,5.8,/,/,
O=C(C[C@@H]1C=C[C@H](NS(=O)(=O)c2ccccc2)[C@@H](CO)O1)N1CCC(Cc2ccccc2)CC1,/,/,/,/,-0.4,/,/,/,
CCOc1ccc(-c2cc(C(=O)N/N=C/c3cccnc3)c3ccccc3n2)cc1,18.2,-32.4,-2.7,-9.3,2.5*,-11.3,-0.117,i,
COC(=O)/C=C1\SC(=Nc2ccccc2)NC1=O,-6.0,-0.1,-7.5,-5.5,/,0.4,/,/,
O=C(Nc1ccc(F)cc1)N[C@H]1CC[C@@H](CCn2cc(-c3ccccc3F)nn2)O[C@@H]1CO,/,/,/,/,1.7*,/,0.171,i,
CCN1CCc2c(C#N)c(N3CCCCC3)nc(N3CCOCC3)c2C1,1.8,12.1,-6.7,2.1,/,-4.2,/,/,
Cc1cc(C(=O)Nc2cccc(C)c2C)n(-c2ccccc2)n1,6.8,-5.7,-5.5,-0.3,0.0,11.0,/,/,
O=C(Nc1cccc(S(=O)(=O)N2CCCCC2)c1)C1=NN(c2ccccc2)C(=O)CC1,4.3,/,/,-1.6,1.9*,/,-0.096,i,
CC1C=NC(S(=O)(=O)N2CC[C@@H]3[C@@H](CO)N(C)c4ccc(-c5ccc(F)cc5)cc4[C@@H]32)=N1 (some centres not stated),/,/,/,/,2.0*,/,/,i,
CCn1c(SCC(=O)N2CCCC2=O)nnc1-c1cccs1,-13.2,/,/,0.3,0.6,/,/,/,
CCCNC(=O)C[C@@H]1C[C@@H]2c3cc(NS(=O)(=O)c4cccc(OC)c4)ccc3O[C@@H]2[C@@H](CO)O1,/,/,/,/,-0.2,/,/,/,
COc1ccc(CN(C)C[C@H]2Oc3ccc(NC(=O)Cc4ccccc4)cc3C(=O)N([C@H](C)CO)C[C@@H]2C)cc1,/,/,/,/,1.5*,/,0.128[42 µM],i,
SMILES,ZTA DNA inh,FID counter,EBNA-1 inh,GRIN3A LBD mod,FGF22 binding-1,NS3 helicase inh,FGF22 binding-2,TSA no protein,others
Cc1ccc(S(=O)(=O)N(C)/N=C/c2ccc(N(C)C)cc2)cc1,8.8,-9.8,-8.1,3.1,20.4*,-20.8,0.158,i,
CCCN(C)C[C@H]1Oc2ncc(-c3cccc(C(=O)N(C)C)c3)cc2C(=O)N([C@H](C)CO)C[C@@H]1C,/,/,/,/,-0.5,/,/,/,
O=C(Nc1ccc(C(=O)O)cc1)Nc1ccc([N+](=O)[O-])cc1,12.2,1.2,8.2,1.1,1.9*,0.4,0.089,i,
O=C(N/N=C/c1cccc(Oc2ccccc2)c1)c1cccc(O)c1,/,-25.8,/,9.8,1.5*,-4.8,0.029,i,FGF22 TSA=0.0
CC(C)C#Cc1ccc([C@@H]2[C@H](CO)N3C(=O)CN(C(=O)C4CCCCC4)C[C@@H]23)cc1,/,/,/,/,1.2*,/,0.341,i,
CC(=O)N1[C@H](CO)[C@@H](c2ccccc2)C12CN(C(=O)Cc1ccccc1)C2,/,/,/,/,1.6*,/,-0.025,i,
CO[C@H]1CN(C)C(=O)c2cc(NC(C)=O)ccc2OC[C@@H](C)N(CCc2ccccc2)C[C@H]1C,/,/,/,/,-0.4,/,/,/,
O=C(Nc1cccc2ccccc12)c1cccc([N+](=O)[O-])c1,4.3,-5.5,8.1,-1.7,1.7*,3.0,0.084,i,
O=C(/C=C/c1ccco1)Nc1ccc2c(c1)OCO2,-1.3,-3.7,-5.0,-1.2,0.1,11.9,/,/,
